Measured values as given in ChEMBL document CHEMBL5107950, “Structure-based design of haloperidol analogues as inhibitors of acetyltransferase Eis from Mycobacterium tuberculosis to overcome kanamycin resistance” (RSC Med Chem, 2021).
Values after ≈ are worked out from the molar mass of the structure shown.

Assays:
N-acetyltransferase Eis = target: T1, N-acetyltransferase Eis (Mycobacterium tuberculosis (strain ATCC 25618 / H37Rv), UniProt P9WFK7); test: Inhibition of Mycobacterium tuberculosis Eis assessed as Eis-mediated kanamycin acetylation preincubated for 10 mins followed by substrate addition and measured for 2 to 5 mins using acetyl-CoA as substrate in presence of kanamycin by UV-Vis spectroscopy analysis
T1 sequence (P9WFK7 whole entry): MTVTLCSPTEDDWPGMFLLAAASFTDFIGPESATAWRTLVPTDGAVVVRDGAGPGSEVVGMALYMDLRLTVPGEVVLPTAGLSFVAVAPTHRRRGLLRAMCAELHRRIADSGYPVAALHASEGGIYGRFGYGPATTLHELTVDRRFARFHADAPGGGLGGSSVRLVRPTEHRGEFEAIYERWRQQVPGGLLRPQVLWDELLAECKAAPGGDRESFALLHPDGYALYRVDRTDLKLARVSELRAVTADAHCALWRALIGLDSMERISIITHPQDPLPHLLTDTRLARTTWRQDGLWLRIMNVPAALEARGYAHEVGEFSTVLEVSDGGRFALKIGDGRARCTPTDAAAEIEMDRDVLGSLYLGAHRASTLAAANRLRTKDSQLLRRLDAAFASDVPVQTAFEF
Procedure, shortened: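 Recombinant Eis (1 µM) mixed with KAN (400 µM) in 50 mM Tris-HCl pH 8.0 and preincubated 10 min with 5-fold serially diluted inhibitor (10% DMSO in buffer). Reaction started with AcCoA and DTNB (2 mM each, as added). Absorbance read every 30 s for 20 min. Initial rates (first 2-5 min) fitted to Hill plot for IC50. At least triplicate.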

[1] = test system: Mycolicibacterium smegmatis; test: Antibacterial activity against Mycobacterium smegmatis mc2 155 assessed as inhibition of bacterial growth incubated upto 3 weeks hrs by resazurin dye based double-dilution method; type: functional; conditions: mc2 155, 504 h
Procedure, shortened: (§1)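 Double-dilution broth MIC. Media: M. smegmatis, Mueller-Hinton; M. abscessus, 7H9 + 0.05% Tween80 + 0.4% glycerol; mc²6230, 7H9 + 0.05% tyloxapol, 0.5% glycerol, 10% OADC, 0.2% casamino acids, 24 µg/mL pantothenate; other mycobacteria, 7H9 + 0.05% Tween80, 0.4% glycerol, 10% ADC. Inoculum from agar set to 0.5 McFarland, then diluted 1:100.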

[2] = test system: Mycobacteroides abscessus; test: Antibacterial activity against Mycobacterium abscessus ATCC 19977 assessed as inhibition of bacterial growth incubated upto 3 weeks hrs by resazurin dye based double-dilution method; type: functional; conditions: ATCC 19977, 504 h; procedure, shortened: as §1
[3] = test system: Mycobacterium intracellulare; test: Antibacterial activity against Mycobacterium intracellulare ATCC 13950 assessed as inhibition of bacterial growth incubated upto 3 weeks hrs by resazurin dye based double-dilution method; type: functional; conditions: ATCC 13950, 504 h; procedure, shortened: as §1
Mycobacterium avium = test: Antibacterial activity against Mycobacterium avium ATCC 25921 assessed as inhibition of bacterial growth incubated upto 3 weeks hrs by resazurin dye based double-dilution method; type: functional; conditions: ATCC 25921, 504 h; procedure, shortened: as §1
[4] = test system: Mycobacterium tuberculosis; test: Antibacterial activity against Mycobacterium tuberculosis H37Ra ATCC NRS22 assessed as inhibition of bacterial growth incubated upto 3 weeks hrs by resazurin dye based double-dilution method; type: functional; conditions: H37Ra ATCC NRS22, 504 h; procedure, shortened: as §1
[5] = test system: Mycobacterium tuberculosis; test: Potentiation of kanamycin-induced antibacterial activity against Mycobacterium tuberculosis H37Rv assessed as kanamycin MIC incubated for 1 day followed by kanamycin addition for 6 days and by Alamar blue assay; type: functional; conditions: 168 h, time 7 day
Procedure, shortened: (§2)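 Mtb in 7H9 + 10% ADC, 0.05% Tween 80, 0.4% glycerol at 37 °C. Inoculum adjusted to OD600 0.2, diluted 1:25. Cells preincubated 24 h at 37 °C with compound (100 µL of 200 µM solution). KAN then added: H37Rv at 2.5 and 1.25 µg/mL; K204 at 10, 5, 2.5, 1.25 µg/mL. Incubated 6 days, AlamarBlue added, colour read at 24 and 48 h. MIC = lowest KAN with no colour change. At least twice in duplicate.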

[6] = test system: Mycobacterium tuberculosis; test: Potentiation of kanamycin-induced antibacterial activity against Mycobacterium tuberculosis K204 assessed as kanamycin MIC incubated for 1 day followed by kanamycin addition for 6 days and by Alamar blue assay; type: functional; conditions: K204, 168 h, time 7 day; procedure, shortened: as §2
[7] = Metabolic stability in human liver microsomes at 2 to 4 uM incubated for 30 mins by LC-MS/MS analysis; type: ADME, Microsome; conditions: dose 2-4 µM, read-out: Stability
[8] = Metabolic stability in mouse liver microsomes at 2 to 4 uM incubated for 30 mins by LC-MS/MS analysis; type: ADME, Microsome; conditions: dose 2-4 µM, read-out: Stability

## O=C(CCCN1CCCCC1)c1ccc(F)cc1 [PRIMAPERONE]
N-acetyltransferase Eis
  IC50: 0.62 µM
[1]
  MIC: > 62.5 µM
[2]
  MIC: > 62.5 µM
[3]
  MIC: > 62.5 µM
Mycobacterium avium
  MIC: > 62.5 µM
[4]
  MIC: > 62.5 µM

## CC1CCCCN1CCCOc1ccc(F)cc1 (stereo unspecified)
N-acetyltransferase Eis
  IC50: > 200 µM
[1]
  MIC: 15.6 µM (≈ 3.92 µg/mL)
[2]
  MIC: > 62.5 µM
[3]
  MIC: 7.8 µM (≈ 1.96 µg/mL)
Mycobacterium avium
  MIC: 15.6 µM (≈ 3.92 µg/mL)
[4]
  MIC: 7.8 µM (≈ 1.96 µg/mL)

## Fc1ccc(OCCCN2CCC(c3ccccc3)CC2)cc1
N-acetyltransferase Eis
  IC50: 14 µM
[1]
  MIC: > 62.5 µM
[2]
  MIC: 62.5 µM (≈ 19.6 µg/mL)
[3]
  MIC: 62.5 µM (≈ 19.6 µg/mL)
Mycobacterium avium
  MIC: > 62.5 µM
[4]
  MIC: 31.3 µM (≈ 9.81 µg/mL)

## O=C(CCCN1CCC(c2ccc(Cl)cc2)CC1)c1ccc(F)cc1
N-acetyltransferase Eis
  IC50: 1.1 µM
[1]
  MIC: > 62.5 µM
[2]
  MIC: > 62.5 µM
[3]
  MIC: 31.3 µM (≈ 11.3 µg/mL)
Mycobacterium avium
  MIC: > 62.5 µM
[4]
  MIC: 62.5 µM (≈ 22.5 µg/mL)

## CC(=O)CCCN1CCC(O)(c2ccc(Cl)cc2)CC1
N-acetyltransferase Eis
  IC50: 40 µM
[1]
  MIC: > 62.5 µM
[2]
  MIC: > 62.5 µM
[3]
  MIC: > 62.5 µM
Mycobacterium avium
  MIC: > 62.5 µM
[4]
  MIC: > 62.5 µM

## O=C(CN1CCC(O)(c2ccc(Cl)cc2)CC1)c1ccc(F)cc1
N-acetyltransferase Eis
  IC50: 100 µM
[1]
  MIC: > 62.5 µM
[2]
  MIC: > 62.5 µM
[3]
  MIC: > 62.5 µM
Mycobacterium avium
  MIC: > 62.5 µM
[4]
  MIC: > 62.5 µM

## O=C(CCCN1CCC(O)CC1)c1ccc(F)cc1
N-acetyltransferase Eis
  IC50: 0.69 µM
[1]
  MIC: > 62.5 µM
[2]
  MIC: > 62.5 µM
[3]
  MIC: > 62.5 µM
Mycobacterium avium
  MIC: > 62.5 µM
[4]
  MIC: > 62.5 µM

## COc1ccc(C(=O)CCCN2CCC(O)(c3ccc(Br)cc3)CC2)cc1
N-acetyltransferase Eis
  IC50: 5.6 µM
[5]
  MIC: ≤ 1.25 µg/mL
[6]
  MIC: > 10 µg/mL
[1]
  MIC: > 62.5 µM
[2]
  MIC: > 62.5 µM
[3]
  MIC: > 62.5 µM
Mycobacterium avium
  MIC: 62.5 µM (≈ 27 µg/mL)
[4]
  MIC: 31.3 µM (≈ 13.5 µg/mL)

## CC1CC(C)CN(CCCOc2ccc(F)cc2)C1 (stereo unspecified)
N-acetyltransferase Eis
  IC50: 42 µM
[1]
  MIC: 62.5 µM (≈ 16.6 µg/mL)
[2]
  MIC: > 62.5 µM
[3]
  MIC: > 62.5 µM
Mycobacterium avium
  MIC: > 62.5 µM
[4]
  MIC: 62.5 µM (≈ 16.6 µg/mL)

## CC(C)c1ccc(C(=O)CCCN2CCC(O)(c3ccc(Cl)cc3)CC2)cc1
N-acetyltransferase Eis
  IC50: > 200 µM
[1]
  MIC: 15.6 µM (≈ 6.24 µg/mL)
[2]
  MIC: 31.3 µM (≈ 12.5 µg/mL)
[3]
  MIC: 7.8 µM (≈ 3.12 µg/mL)
Mycobacterium avium
  MIC: > 62.5 µM
[4]
  MIC: 7.8 µM (≈ 3.12 µg/mL)

## O=C(CCCN1CC=C(c2ccc(Cl)cc2)CC1)c1ccc(F)cc1
N-acetyltransferase Eis
  IC50: 0.56 µM
[1]
  MIC: > 62.5 µM
[2]
  MIC: > 62.5 µM
[3]
  MIC: 15.6 µM (≈ 5.58 µg/mL)
Mycobacterium avium
  MIC: 31.3 µM (≈ 11.2 µg/mL)
[4]
  MIC: 7.8 µM (≈ 2.79 µg/mL)
[7]
  remaining at 0.5 h: 30%
[8]
  remaining at 0.5 h: 90%

## NNC(=O)c1ccncc1 [ISONIAZID]
[1]
  MIC: 3.9 µM (≈ 0.535 µg/mL)
[2]
  MIC: > 62.5 µM
[3]
  MIC: 3.9 µM (≈ 0.535 µg/mL)
Mycobacterium avium
  MIC: 62.5 µM (≈ 8.57 µg/mL)
[4]
  MIC: ≤ 1 µM

## Cc1ccc(S(=O)(=O)N2CCC(O)(c3ccc(Cl)cc3)CC2)cc1
N-acetyltransferase Eis
  IC50: > 200 µM
[1]
  MIC: > 62.5 µM
[2]
  MIC: > 62.5 µM
[3]
  MIC: > 62.5 µM
Mycobacterium avium
  MIC: > 62.5 µM
[4]
  MIC: > 62.5 µM
